Screens from PubChem BioAssay.
RAM network inh: inhibitors of the yeast RAM network, primary screen, dse1pr::URA3 reporter, 5-FOA selection | S. cerevisiae dse1pr::URA3 reporter, 5-FOA growth OD615, 2 d; analog-sensitive cbk1-as2 kinase mutant strain | inhibition, % at 50 µM | actives 1.8% (n = 190,000);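 active means inhibition above a set limit, 3 SD over mean compound inhibition, cut at about 8.4% in these data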;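 further: 0% = DMSO-only wells with no growth and 100% = 10 µM 1-NA-PP1 full growth; inhibition rescues growth on 5-FOA so higher OD means more RAM inhibition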
Measles CPE: compounds protecting cells from measles virus cytopathic effect, primary screen, measles RdRp inhibitor project, single point, MLSMR library, absorbance | Measles virus-infected cells, CPE protection | protection (pct of control), % at 4 µM | actives 1.5% (n = 140,000); in the data active means protection mostly above about 24%, no sharp cut-off; inactive means mostly below about 26%
BB579 growth dn: growth inhibitors of yeast BB579 in restrictive medium, primary screen, yeast lifespan-shortening project, S. cerevisiae; OD615, 48 h; inhibition, % at 10 µM; actives 0.51% (n = 140,000); AID 804, 2007;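 active means inhibition above a set limit, 3 SD over the mean compound inhibition, cut at about 44% in these data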
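Assay system – yeast BB579 (DeaD) · Dosing – single compound dose of 10 µM, 0.25% DMSO final · Detection – OD615 turbidity measurement · Buffer or medium – CSMM-D restrictive synthetic medium containing dextrose (glucose) · Benchmarks – positive control amphotericin B 10 µg/mL · Incubation – 48 h exposure, 30 °C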
Yeast lifespan up: compounds extending yeast replicative lifespan, primary screen, S. cerevisiae, OD615 | S. cerevisiae growth with nicotinamide; deaD strain in restrictive glucose medium | inhibition of the nicotinamide effect, % at 10 µM | actives 0.68% (n = 130,000);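 active means inhibition above a set limit, placed 3 SD over the median of all compounds, cut at about 26% in these data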;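 further: 0% = nicotinamide-treated wells and 100% = cells grown without nicotinamide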
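Buffer or medium: CSMM-D glucose medium, restrictive; test system: modified budding yeast, DeaD strain; compound: single dose 10 µM compound, 0.25% DMSO; schedule: culture preincubation 4 h, compound exposure 48 h, both 30 °C; detection: optical density (absorbance) at 615 nm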
RAM efflux-def: 5-FOA growth of efflux-deficient control yeast, dose response, counter-screen for RAM network inhibitor project, S. cerevisiae, OD615; shares compounds with RAM network inh; S. cerevisiae efflux-deficient reporter strain, 5-FOA growth OD615, 2 days; max inhibition, %; 1,200 tested, under 10 active; AID 1305, 2008; call rule not given here;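 further: plate controls were vehicle for no effect and reference inhibitor for full effect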
Starred values were filed as active, the others as inactive; / = not tested or not shown. An excerpt weighted towards active compounds, which were near 3.6% of everything screened.

SMILES | RAM network inh | Measles CPE | BB579 growth dn | Yeast lifespan up | RAM efflux-def
CCCCOC(=O)C(C)Sc1n[nH]c(=O)[nH]c1=O (configuration not stated) | 1 | / | / | / | /
CCN(CC)S(=O)(=O)c1cccc(-c2nnc(SCCOc3ccccc3C)o2)c1 | 12* | 4 | -54 | -6 | 2
COC(=O)[C@H](Cc1ccccc1)NC(=O)[C@@]1(C)C[C@@H]1[C@@H](NC(=O)OCc1ccccc1)c1ccccc1 | 13* | 3 | -49 | 7 | 5
COc1cccc(C(=O)CSc2nnc(-c3cc(OC)c(OC)c(OC)c3)o2)c1 | 13* | 20 | -62 | -5 | 3
COC(=O)C/C=C/[C@@H](C)[C@@H](/C=N/OC[C@H]1O[C@H](c2ccccc2)C=C[C@@H]1Oc1ccc(OC)cc1)NS(=O)(=O)c1ccc(C)cc1 | 16* | 4 | -30 | 10 | 3
CCOC(=O)c1sc(-c2ccc(OC)cc2)cc1NC(C)=O | 18* | 5 | -1 | -4 | 1
COc1ccc(C(=O)O/N=C(\N)Cc2ccc(Cl)cc2)cc1OC | -1 | 10 | -30 | -8 | /
O=C(O)CCN1C(=O)/C(=C/c2cn(-c3ccccc3)nc2-c2cccs2)SC1=S | 12* | / | / | / | 2
Cc1ccc(NC(=O)C(OC(=O)c2ccc(F)cc2)c2ccccc2)cc1Cl (configuration not stated) | 0 | 5 | -23 | 2 | /
O=C(C(Sc1ccccc1)c1ccccc1)N1CCN(c2ccccc2)CC1 (configuration not stated) | 21* | 5 | -34 | 12 | 2
O=C1CC(NC(=O)C(F)(F)F)=NN1c1ccccc1 | 1 | / | / | / | /
Cc1ccc(S(=O)(=O)c2nc(Nc3ccccc3)sc2Cl)cc1 | 13* | 7 | -29 | -7 | 2
COc1cccc(Nc2ncnc3c2cnn3C)c1 | 1 | 4 | -6 | -21 | /
CCCSc1nc(NCc2ccco2)c2c3c(sc2n1)COC(C)(C)C3 | 13* | 6 | -31 | -22 | 7
Cc1cc(Oc2ccc(Cl)cc2)nc(-c2ccccc2O)n1 | 14* | 31* | -41 | -11 | 2
O=C(COC(=O)c1ccccc1Cc1ccccc1)Nc1ccc(SC(F)F)cc1 | 14* | 14 | -31 | 2 | 4
Cc1ccc(N=C(NOCc2ccc(Cl)cc2Cl)c2nonc2N)c(C)c1 | 13* | 8 | -52 | -8 | 6
COc1ccccc1OCCNS(=O)(=O)c1ccc2oc3ccccc3c2c1 | 15* | 13 | -10 | 3 | 5
Cc1nn(CC(=O)Nc2cccnc2)c(C)c1[N+](=O)[O-] | -1 | / | / | / | /
CC(=O)Nc1nc(-c2cc([N+](=O)[O-])cs2)cs1 | 2 | / | / | / | /
C/C(Nc1ccc(F)cc1)=C(/C#N)C(N)=O | 0 | 5 | -8 | -2 | /
CCCC(C)c1nnc(NC(=O)c2cc(C(=O)OC)cc([N+](=O)[O-])c2)s1 (configuration not stated) | 3 | 17 | -29 | -19 | /
COc1cccc(/C=C(/C(=O)OCC(=O)NC2CCCC(C)C2C)c2ccccc2)c1 (configuration not stated) | 20* | 13 | -13 | 8 | 6
COc1ccc(COc2cc(-c3cccc(OC)c3)nc3ccc(NC(=O)c4ccc(N(C)C)cc4)cc23)cc1 | 6 | 23 | -29 | 2 | /
CNC(=S)N1N=C(c2ccc(C)cc2)CC1c1ccc(Cl)cc1 (configuration not stated) | 3 | 6 | -27 | -18 | /
SMILES | RAM network inh | Measles CPE | BB579 growth dn | Yeast lifespan up | RAM efflux-def
COc1ccc(C(=O)/C=C/c2ccc(O)cc2)cc1 | -1 | / | / | / | /
CCn1c(=O)c(C(=O)Nc2ccsc2C(=O)OC)c(O)c2ccccc21 | 2 | 4 | -9 | 9 | /
CCOc1ccc(-c2c(C(=O)N/N=C/c3ccc(OC)cc3)nnn2-c2nonc2N)cc1 | 12* | 6 | -24 | 6 | 1
O=C(CSc1nnc(-c2ccccc2Br)o1)N1CCc2ccccc2C1 | 17* | 10 | -31 | -13 | 2
COc1ccc(CN(CCC(c2ccccc2)c2ccco2)C(=O)c2ccco2)cc1 (configuration not stated) | 13* | 19 | -24 | 2 | 4
CCOC(=O)CN(C(=O)CSc1nnc2c(n1)[nH]c1ccccc12)c1ccccc1 | 5 | 18 | -16 | -5 | /
O=C(CSc1ccc(Cl)cc1)N1CCN(c2ccc([N+](=O)[O-])cc2Cl)CC1 | 14* | 4 | -21 | -2 | 5
CC(C)NC(=S)NNc1nc2ccccc2s1 | -1 | / | / | / | /
COC(=O)CSc1nc(N2CCCCC2)c2c(c1C#N)CCCC2 | 14* | 30 | -24 | -11 | 1
Cc1cc(C)c(Nc2cc(S(=O)(=O)O)c(N)c3c2C(=O)c2ccccc2C3=O)c(C)c1 | 26* | 7 | -71 | 35* | 15
COn1c(SCc2ccccc2)nc2ccccc2c1=O | 12* | 14 | -8 | -24 | 5
O=C(Oc1ccc(Cl)c2cccnc12)c1cccc([N+](=O)[O-])c1 | 1 | 15 | -2 | -1 | /
C/C=N\NC(=O)CNC(=O)CNC(=O)c1ccccc1 | 0 | / | / | / | /
CCOc1cc(C2NN=C(c3ccccc3)S2)ccc1OCc1ccc(F)cc1 (configuration not stated) | 12* | 26 | -32 | -4 | 3
CN1C(=O)/C(=C/c2ccccc2OCc2cccc(F)c2)NC1=S | 11* | 8 | -81 | -10 | 2
CN1C(=O)CSc2ccc(NC(=O)N3CCN(c4ccccc4)CC3)cc21 | 1 | / | / | / | /
CC1=C(/C=N/Nc2ccc([N+](=O)[O-])cc2[N+](=O)[O-])C(C)(C)CCC1 | 5 | 15 | -9 | -6 | /
CCN=C1Sc2nc3ccc(OCC)cc3cc2CN1CCOC | 1 | 8 | -28 | -11 | /
Cc1ccc(N(CCCCN2C(=O)c3ccccc3C2=O)C(=O)c2cccs2)cc1 | 12* | 2 | -55 | 1 | 3
Cc1cc2ccccc2n2c(SCC(=O)Nc3ccc(S(=O)(=O)N4CCC(C)CC4)cc3)nnc12 | 6 | 10 | -14 | 0 | /
O=[N+]([O-])c1ccc(C=Nc2ccc(Cl)c([N+](=O)[O-])c2)s1 | -1 | / | / | / | /
